Active and inactive are the calls of the source. The calls are words filed in the database; no cut-off is given here.
What was measured:
Drosophila melanogaster [1] = assay: Toxicity against Drosophila melanogaster Huntington's disease model at 100 uM; format: organism-based; settings: in vivo
Saccharomyces cerevisiae [2] = assay: Enhancement of nocodazole-mediated cytostatic effect in yeast BY4742 after 48 to 96 hrs; format: functional, organism-based
COS-7 [3] = assay: Effect on ATg5 level in african green monkey COS7 cells at 47 uM after 24 hrs by immunoblotting; format: functional, cell-based; settings: Chlorocebus aethiops
HeLa [4] = assay: Induction of autophagy in human HeLa cells harboring MAP1LC3 gene at 47 uM after 24 hrs by DAPI staining-based fluorescence microscopy; format: functional, cell-based
In short: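 Stable EGFP-LC3 HeLa cells treated 24 h. EGFP-positive autophagic vesicles were imaged by confocal microscopy with DAPI nuclear counterstain.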

[5] = biological target: Serine/threonine-protein kinase mTOR (Homo sapiens) (UniProt P42345); assay: Inhibition of mTOR phosphorylation expressed in african green monkey COS7 cells at 47 uM by Western blot analysis; format: cell-based; settings: COS-7
Drosophila melanogaster [6] = assay: Neuroprotective activity in Drosophila melanogaster Huntington's disease model harboring huntington protein mutant assessed as protection against neurodegeneration at 100 uM; format: functional, organism-based
[7] = biological target: Huntingtin (Mus musculus) (UniProt P42859); assay: Inhibition of EGFP-tagged huntingtin aggregation in Atg5-deficient MEF at 47 uM after 48 hrs by Western blot analysis
[8] = biological target: Huntingtin (Homo sapiens) (UniProt P42858); assay: Inhibition of EGFP-tagged huntingtin aggregation expressed in african green monkey COS7 cells at 140 uM after 24 hrs by […] in presence of 0.2 uM rapamycin; format: cell-based; settings: COS-7
[9] = biological target: Huntingtin (Mus musculus) (UniProt P42859); assay: Inhibition of EGFP-tagged huntingtin aggregation in MEF harboring Atg5 gene at 47 uM after 48 hrs by Western blot analysis
Saccharomyces cerevisiae [10] = assay: Enhancement of CHX-mediated cytostatic effect in yeast BY4742 after 48 to 96 hrs; format: functional, organism-based
Saccharomyces paradoxus [11] = assay: Enhancement of rapamycin-mediated cytostatic effect in Saccharomyces paradoxus after 48 to 96 hrs; format: functional
HeLa [12] = assay: Inhibition of proteasome activity in human HeLa cells assessed as induction of ubiquitinG76V-EGFP reporter level at 47 uM after 24 hrs by immunoblotting
[13] = biological target: Huntingtin (Homo sapiens) (UniProt P42858); assay: Inhibition of EGFP-tagged huntingtin expressed in african green monkey COS7 cells assessed as protection against protein-induced cell death at 47 uM after 48 hrs by Western blot analysis; format: cell-based; settings: COS-7
COS-7 [14] = assay: Effect on ATg12 level in african green monkey COS7 cells at 47 uM after 24 hrs by immunoblotting; format: functional, cell-based; settings: Chlorocebus aethiops
COS-7 [15] = assay: Increase in conjugated Atg12-Atg5 level in african green monkey COS7 cells at 47 uM after 24 hrs by immunoblotting; format: functional, cell-based; settings: Chlorocebus aethiops
[16] = biological target: Huntingtin (Homo sapiens) (UniProt P42858); assay: Inhibition of EGFP-tagged huntingtin aggregation expressed in african green monkey COS7 cells at 47 uM after 48 hrs by […]; format: cell-based; settings: COS-7
PC-12 [17] = assay: Enhancement of autophagy in rat PC12 cells assessed as decrease in alpha-synuclein A53T mutant level at 47 uM by immunoblotting; format: functional, cell-based
In short: (§1)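 Stable PC12 line with doxycycline-inducible HA-tagged A53T α-synuclein; induced with 1 μg/ml doxycycline for 48 h, then doxycycline removed. Compounds added during the 24 h switch-off period, from 5 mg ml⁻¹ DMSO stock diluted 1:20000, 1:4000 or 1:400. HA immunoblot, densitometry relative to actin; control set to 100 %; three independent experiments, factorial ANOVA.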

PC-12 [18] = assay: Enhancement of autophagy in rat PC12 cells assessed as decrease in alpha-synuclein A53T mutant level at 43 uM by immunoblotting; format: functional, cell-based; in short: as §1
Saccharomyces mikatae [19] = assay: Enhancement of rapamycin-mediated cytostatic effect in Saccharomyces mikatae after 48 to 96 hrs; format: functional
COS-7 [20] = assay: Effect on ATg6 level in african green monkey COS7 cells at 47 uM after 24 hrs by immunoblotting; format: functional, cell-based; settings: Chlorocebus aethiops
PC-12 [21] = assay: Enhancement of rapamycin-induced clearance of alpha-synuclein A53T mutant protein in rat PC12 cells at 140 uM after 8 hrs by immunoblotting; format: functional, cell-based
In short: (§2)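 Inducible PC12 A53T α-synuclein line (1 μg/ml doxycycline, 48 h, then switched off). Compound given alone or with 0.2 μM rapamycin over an 8 h switch-off period. Read-out is anti-HA immunoblot with densitometry relative to actin, n=3, control as 100 %.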

Saccharomyces cerevisiae [22] = assay: Enhancement of rapamycin-mediated cytostatic effect in yeast RM11-1a after 48 to 96 hrs; format: functional
Saccharomyces cerevisiae [23] = assay: Enhancement of menadione-mediated cytostatic effect in yeast BY4742 after 48 to 96 hrs; format: functional, organism-based
Saccharomyces cerevisiae [24] = assay: Enhancement of anisomycin-mediated cytostatic effect in yeast BY4742 after 48 to 96 hrs; format: functional, organism-based
[25] = Cytotoxicity against african green monkey COS7 cells at 47 uM after 24 hrs by FACS analysis; format: cell-based; settings: chlorocebus aethiops, cos-7, 24 h
PC-12 [26] = assay: Enhancement of rapamycin-induced clearance of alpha-synuclein A53T mutant protein in rat PC12 cells at 43 uM after 8 hrs by immunoblotting; format: functional, cell-based; in short: as §2
Saccharomyces cerevisiae [27] = assay: Enhancement of tunicamycin-mediated cytostatic effect in yeast BY4742 after 48 to 96 hrs; format: functional, organism-based
HeLa [28] = assay: Increase in MAP1LC3 level in bafilomycin A1-treated human HeLa cells at 47 uM treated fro 24 hrs before bafilomycin A1 challenge by immunoblotting analysis; format: functional, cell-based
In short: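 HeLa cells stably expressing EGFP-LC3 were pretreated with compound for 24 h, then given 200 nM bafilomycin A1 for 4 h. EGFP-LC3-II was measured by anti-EGFP immunoblot with densitometry relative to actin, from three independent experiments.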

Saccharomyces cerevisiae [29] = assay: Enhancement of 20 nM rapamycin-mediated cytostatic effect in yeast BY4742 after 48 to 96 hrs; format: functional, organism-based
COS-7 [30] = assay: Effect on ATg7 level in african green monkey COS7 cells at 47 uM after 24 hrs by immunoblotting; format: functional, cell-based; settings: Chlorocebus aethiops
Saccharomyces bayanus [31] = assay: Enhancement of rapamycin-mediated cytostatic effect in Saccharomyces bayanus after 48 to 96 hrs; format: functional
PC-12 [32] = assay: Enhancement of autophagy in rat PC12 cells assessed as decrease in alpha-synuclein A53T mutant level at 5 mg/ml by densitometry; format: functional, cell-based; in short: as §1
[33] = biological target: Huntingtin (Homo sapiens) (UniProt P42858); assay: Inhibition of EGFP-tagged huntingtin aggregation expressed in african green monkey COS7 cells at 47 uM after 24 hrs by […] in presence of 0.2 uM rapamycin; format: cell-based; settings: COS-7
PC-12 [34] = assay: Enhancement of rapamycin-induced clearance of alpha-synuclein A53T mutant protein in rat PC12 cells at 47 uM after 8 hrs by immunoblotting; format: functional, cell-based; in short: as §2
Saccharomyces cerevisiae [35] = assay: Inhibition of rapamycin-mediated cytostatic effect in yeast RM11-1a after 48 to 96 hrs; format: functional
Saccharomyces paradoxus [36] = assay: Inhibition of rapamycin-mediated cytostatic effect in Saccharomyces paradoxus after 48 to 96 hrs; format: functional
Saccharomyces bayanus [37] = assay: Inhibition of rapamycin-mediated cytostatic effect in Saccharomyces bayanus after 48 to 96 hrs; format: functional
Saccharomyces mikatae [38] = assay: Inhibition of rapamycin-mediated cytostatic effect in Saccharomyces mikatae after 48 to 96 hrs; format: functional
Saccharomyces cerevisiae [39] = assay: Inhibition of 50 nM rapamycin-mediated cytostatic effect in yeast BY4742 after 48 to 96 hrs; format: functional, organism-based

Huntingtin (Mus musculus), sequence (P42859 whole entry): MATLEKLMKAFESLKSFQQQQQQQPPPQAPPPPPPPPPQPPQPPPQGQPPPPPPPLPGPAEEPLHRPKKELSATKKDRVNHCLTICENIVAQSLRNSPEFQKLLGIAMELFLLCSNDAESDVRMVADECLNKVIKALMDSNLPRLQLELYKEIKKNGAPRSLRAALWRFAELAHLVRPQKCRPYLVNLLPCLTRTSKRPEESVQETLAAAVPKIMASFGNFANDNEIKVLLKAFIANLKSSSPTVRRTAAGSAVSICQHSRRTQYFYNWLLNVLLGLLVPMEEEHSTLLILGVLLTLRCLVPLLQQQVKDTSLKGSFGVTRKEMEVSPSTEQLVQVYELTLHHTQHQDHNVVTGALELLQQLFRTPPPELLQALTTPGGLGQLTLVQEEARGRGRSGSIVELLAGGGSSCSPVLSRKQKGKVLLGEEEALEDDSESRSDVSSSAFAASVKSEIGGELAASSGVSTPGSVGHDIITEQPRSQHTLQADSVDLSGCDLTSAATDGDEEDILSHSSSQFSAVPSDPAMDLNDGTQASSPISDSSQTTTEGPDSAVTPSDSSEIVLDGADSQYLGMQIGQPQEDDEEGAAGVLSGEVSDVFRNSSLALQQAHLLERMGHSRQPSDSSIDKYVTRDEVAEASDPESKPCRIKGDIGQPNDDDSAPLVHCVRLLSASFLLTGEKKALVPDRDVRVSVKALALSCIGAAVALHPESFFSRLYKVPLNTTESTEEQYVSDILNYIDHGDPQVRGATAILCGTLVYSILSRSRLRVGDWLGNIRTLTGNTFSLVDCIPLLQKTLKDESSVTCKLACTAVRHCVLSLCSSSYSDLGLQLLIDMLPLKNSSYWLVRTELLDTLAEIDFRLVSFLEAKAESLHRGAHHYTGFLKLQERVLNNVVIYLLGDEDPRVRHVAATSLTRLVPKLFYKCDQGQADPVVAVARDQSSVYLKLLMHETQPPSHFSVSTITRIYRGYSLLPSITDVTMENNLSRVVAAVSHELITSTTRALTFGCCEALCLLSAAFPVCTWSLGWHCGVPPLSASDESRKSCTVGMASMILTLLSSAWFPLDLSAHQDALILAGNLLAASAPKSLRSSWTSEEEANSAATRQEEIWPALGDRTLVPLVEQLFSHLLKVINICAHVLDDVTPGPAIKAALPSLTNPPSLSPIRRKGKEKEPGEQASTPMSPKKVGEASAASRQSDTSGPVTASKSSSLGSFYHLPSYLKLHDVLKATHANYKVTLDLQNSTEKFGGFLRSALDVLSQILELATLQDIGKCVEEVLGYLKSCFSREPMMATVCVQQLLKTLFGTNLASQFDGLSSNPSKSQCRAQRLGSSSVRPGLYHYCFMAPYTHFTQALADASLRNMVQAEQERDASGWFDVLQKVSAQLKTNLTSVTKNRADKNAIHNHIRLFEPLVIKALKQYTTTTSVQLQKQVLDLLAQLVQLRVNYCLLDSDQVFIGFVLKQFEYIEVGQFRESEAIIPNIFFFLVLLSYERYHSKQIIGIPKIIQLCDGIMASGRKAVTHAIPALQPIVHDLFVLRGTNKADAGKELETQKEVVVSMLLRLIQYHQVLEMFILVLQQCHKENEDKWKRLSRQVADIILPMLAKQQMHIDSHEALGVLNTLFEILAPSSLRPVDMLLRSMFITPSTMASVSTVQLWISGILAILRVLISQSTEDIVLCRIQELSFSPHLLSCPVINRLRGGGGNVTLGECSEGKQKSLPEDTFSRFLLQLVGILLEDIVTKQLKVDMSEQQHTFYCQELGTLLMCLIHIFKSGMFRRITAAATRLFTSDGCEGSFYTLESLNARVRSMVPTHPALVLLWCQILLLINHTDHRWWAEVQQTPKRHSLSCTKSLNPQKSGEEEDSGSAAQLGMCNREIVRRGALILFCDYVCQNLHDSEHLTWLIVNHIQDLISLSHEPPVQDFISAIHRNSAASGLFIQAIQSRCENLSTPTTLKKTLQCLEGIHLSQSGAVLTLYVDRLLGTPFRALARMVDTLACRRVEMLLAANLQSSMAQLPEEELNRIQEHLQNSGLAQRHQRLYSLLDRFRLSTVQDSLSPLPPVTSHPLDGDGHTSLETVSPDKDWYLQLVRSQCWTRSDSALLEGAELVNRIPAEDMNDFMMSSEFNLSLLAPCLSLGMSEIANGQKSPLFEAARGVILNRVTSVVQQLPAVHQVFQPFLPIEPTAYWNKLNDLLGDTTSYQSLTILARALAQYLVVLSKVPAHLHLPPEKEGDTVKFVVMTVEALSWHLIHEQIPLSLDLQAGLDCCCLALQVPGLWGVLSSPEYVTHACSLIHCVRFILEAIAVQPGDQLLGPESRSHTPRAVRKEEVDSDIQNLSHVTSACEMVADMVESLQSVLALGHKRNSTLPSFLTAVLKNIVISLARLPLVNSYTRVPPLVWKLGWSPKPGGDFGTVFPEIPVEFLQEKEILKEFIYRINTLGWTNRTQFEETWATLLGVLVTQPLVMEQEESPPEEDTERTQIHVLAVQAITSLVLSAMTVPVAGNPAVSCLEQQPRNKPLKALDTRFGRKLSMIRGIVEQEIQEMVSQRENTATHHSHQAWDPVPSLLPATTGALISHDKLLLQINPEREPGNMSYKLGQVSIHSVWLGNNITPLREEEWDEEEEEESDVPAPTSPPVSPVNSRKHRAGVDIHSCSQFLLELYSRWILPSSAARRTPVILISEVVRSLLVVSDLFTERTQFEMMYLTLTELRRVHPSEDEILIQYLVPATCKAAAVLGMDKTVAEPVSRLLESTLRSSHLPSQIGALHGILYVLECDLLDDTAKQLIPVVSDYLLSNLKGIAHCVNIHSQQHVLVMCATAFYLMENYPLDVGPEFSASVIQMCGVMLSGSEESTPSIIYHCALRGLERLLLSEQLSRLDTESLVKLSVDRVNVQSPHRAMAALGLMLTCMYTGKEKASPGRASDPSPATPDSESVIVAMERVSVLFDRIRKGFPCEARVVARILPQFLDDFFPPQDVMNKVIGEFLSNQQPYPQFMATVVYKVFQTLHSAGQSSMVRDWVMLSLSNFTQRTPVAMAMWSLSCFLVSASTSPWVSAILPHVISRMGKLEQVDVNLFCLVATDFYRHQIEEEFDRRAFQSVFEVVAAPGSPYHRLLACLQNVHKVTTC

Row | inhibition [5] | inhibition [7] | inhibition [9] | inhibition (HeLa [12]) | inhibition [16] | Structure (SMILES) | Activity (Drosophila melanogaster [1]) | Activity (COS-7 [3]) | Activity (HeLa [4]) | Activity (Drosophila melanogaster [6]) | Activity (Saccharomyces paradoxus [11]) | inhibition [13] | Activity (COS-7 [14]) | Activity (COS-7 [15]) | Activity (PC-12 [17]) | Activity (PC-12 [18]) | Activity (Saccharomyces mikatae [19]) | Activity (COS-7 [20]) | Activity (Saccharomyces cerevisiae [22]) | Activity [25] | Activity (HeLa [28]) | further results
1 | inactive | inactive | inactive | inactive | Active | Nn1cnc2c(c1=O)C1(CCCC1)Cc1ccccc1-2 | Non-toxic | inactive | Active | Active | Active | Active | inactive | inactive | Active | Active | Active | inactive | Active | Non-toxic | Active | Activity (Saccharomyces cerevisiae [2]): Active; inhibition [8]: Active; Activity (Saccharomyces cerevisiae [10]): Active; Activity (PC-12 [21]): Active; Activity (Saccharomyces cerevisiae [23]): Active; Activity (Saccharomyces cerevisiae [24]): Active; Activity (PC-12 [26]): Active; Activity (Saccharomyces cerevisiae [27]): Active; EC50 (Saccharomyces cerevisiae [29]): 4.9 µM; Activity (COS-7 [30]): inactive; Activity (Saccharomyces bayanus [31]): Active; Activity (PC-12 [32]): Active
2 | inactive | inactive | inactive | inactive | Active | C=CCNc1ncnc2ccc(Br)cc12 | Non-toxic | inactive | Active | Active | Active | Active | inactive | inactive | Active | Active | Active | inactive | Active | Non-toxic | Active | inhibition [33]: Active; Activity (PC-12 [34]): Active; EC50 (Saccharomyces cerevisiae [29]): > 50 µM; Activity (COS-7 [30]): inactive; Activity (Saccharomyces bayanus [31]): Active; Activity (PC-12 [32]): Active
3 |  |  |  |  |  | O=C1C(Nc2ccccc2)=CC(=O)c2ncccc21 |  |  |  |  |  |  |  |  |  |  |  |  |  |  |  | inhibition (Saccharomyces cerevisiae [35]): Active; inhibition (Saccharomyces paradoxus [36]): Active; inhibition (Saccharomyces bayanus [37]): Active; inhibition (Saccharomyces mikatae [38]): Active; EC50 (Saccharomyces cerevisiae [39]): 10.4 µM

— ChEMBL document CHEMBL1240327, “Small molecules enhance autophagy and reduce toxicity in Huntington's disease models” (Nat Chem Biol, 2007)
